Screens: PubChem BioAssay, several laboratories
In the library only some 2.6% were active in any assay of this set; here they are far more common.
ABHD5-PLIN5 inh – blocks binding of human ABHD5 to perilipin-5; Q00G26+Q8WTS1; Split G. princeps luciferase complementation, luminescence, 4 h; inhibition, % at 4 µM; actives 0.78% (n = 360,000);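 active = inhibition above the mean inhibition across every tested compound plus 3 SD, cut at about 22% in these data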;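 also: 0% = DMSO only wells and the 100% control is not disclosed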
HCV core dimer – HCV core protein dimerization inhibition. TR-FRET GST/Flag-core106 dimerization, 1536-well. inhibition, % at 5 µM. actives 0.33% (n = 300,000). AID 1899;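 active = inhibition above the mean of all tested compounds plus 3 SD, set per screening campaign, cut at about 45% in these data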
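Assay system: tagged HCV core106 pair (GST and Flag); medium: KF-containing HEPES buffer, pH 7.45, DTT, CHAPS, BSA; also added: Eu donor and XL665 acceptor anti-tag antibodies; dosing: 5 µM single dose; timing: compound-protein-antibody incubation 4 h at 22.5 °C; signal: TR-FRET 671 and 617 nm emission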
rCAG RNA binder – binds r(CAG) RNA repeats. inhibition, % at 3 µM. actives 1.3% (n = 370,000). r(CAG) RNA repeat, TO-PRO-1 dye displacement fluorescence. AID 651821;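 active = inhibition above the plate cutoff, the mean of all test compounds on that plate plus 3 SD, cut at about 35% in these data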;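 also: 0% = DMSO alone and 100% = 100 µM mitoxantrone as full dye displacement; higher means more dye released from RNA so lower well fluorescence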
NadD block – blocks S. aureus nicotinate mononucleotide adenylyltransferase | purified NadD enzyme, colorimetric absorbance read-out | inhibition, % at 20 µM | actives 0.78% (n = 360,000); in the data active = inhibition above about 26%
ABHD5 PLIN5 conf – confirmation of human ABHD5-PLIN5 interaction inhibitors; inhibition, % at 4 µM; shares compounds with ABHD5-PLIN5 inh; biochemical ABHD5-PLIN5 interaction, luminescence; actives 67% (n = 2,200); in the data active = inhibition above about 23%;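 also: 0% = DMSO vehicle wells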
HNF4 split-luc – HNF4 split-luciferase signal hit, counter-screen; shares compounds with ABHD5-PLIN5 inh; HNF4 dimerization, luminescence, biochemical; inhibition, % at 4 µM; actives 77% (n = 2,200); AID 651674;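 active = mean inhibition across replicate wells exceeding the computed hit threshold, cut at about 13% in these data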;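 also: light from luciferase halves that rejoin when HNF4 fusion proteins dimerize; 0% = DMSO only wells and the 100% control is not given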
Target sequence (P41235 whole entry, looked up, the tested form may be a part): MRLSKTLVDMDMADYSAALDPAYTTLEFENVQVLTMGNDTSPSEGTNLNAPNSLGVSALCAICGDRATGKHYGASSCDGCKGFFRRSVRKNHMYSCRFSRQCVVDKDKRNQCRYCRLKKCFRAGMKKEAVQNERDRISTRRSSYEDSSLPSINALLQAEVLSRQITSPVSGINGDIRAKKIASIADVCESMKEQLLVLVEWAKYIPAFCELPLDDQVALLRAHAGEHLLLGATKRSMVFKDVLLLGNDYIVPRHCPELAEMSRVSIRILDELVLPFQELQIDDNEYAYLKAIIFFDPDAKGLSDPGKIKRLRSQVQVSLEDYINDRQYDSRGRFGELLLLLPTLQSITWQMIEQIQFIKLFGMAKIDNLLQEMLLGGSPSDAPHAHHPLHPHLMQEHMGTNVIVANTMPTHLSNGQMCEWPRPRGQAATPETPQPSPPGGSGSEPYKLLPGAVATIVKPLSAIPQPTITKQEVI
An asterisk follows results filed as active; x = no result shown.

SMILES	ABHD5-PLIN5 inh	HCV core dimer	rCAG RNA binder	NadD block	ABHD5 PLIN5 conf	HNF4 split-luc
COc1cccc(/C=C2/CCC(CN(C)C)C2=O)c1 (centres undefined)	58.1*	x	8.1	4.2	101.0*	103.5*
CN(C)CCCNC(=O)C[C@H]1C[C@H](C(=O)N2CCOCC2)[C@@]2(CCC3CCCC3)c3[nH]c4cc(-c5ccco5)ccc4c3CCN2C1=O	25.4*	x	6.8	9.4	14.1	10.8
COc1ccc(/C=C/C(=O)OCC(=O)c2ccccc2F)cc1	6.7	x	0.9	-2.3	x	x
CCOc1cccc(=O)c2c(C)n(Cc3ccco3)c(C)c12	24.1*	16.9	14.8	29.3	28.8*	54.6*
Cc1ccc(C(=O)NC2CCCCN(Cc3ccccc3C)C2=O)cc1 (centres undefined)	x	x	-0.6	x	x	x
Cc1ccc(CNC(=O)CC(C)S(=O)(=O)c2ccc3c(c2)NC(=O)CS3)o1 (centres undefined)	38.1*	4.3	0.0	1.2	12.1	21.9*
O=C(/C=C/c1ccccc1O)c1ccc(Cl)cc1	58.5*	1.7	9.0	-7.9	93.6*	74.6*
CCOc1ccc(NCc2nc3ccccc3n2CCOc2ccccc2)cc1	25.3*	-0.1	0.5	12.2	7.7	11.0
CN(C)c1cccc(/C=C2\CC3(OC(=O)c4cccc(F)c4)CCCN2C3)c1 (centres undefined)	x	x	3.0	x	x	x
CN(C)CCCN(C(=O)c1ccc(S(=O)(=O)N(C)Cc2ccccc2)cc1)c1nc2cc3c(cc2s1)OCO3	23.9*	-7.7	5.7	4.1	17.4	2.9
COc1ccc(N2CCN(C(=O)c3cc4c(s3)CCCCC4)CC2)cc1	1.9	x	1.6	4.3	x	x
O=C(/C(=C/c1ccc(Cl)cc1)c1nc2ccccc2[nH]1)c1cccs1	58.0*	17.0	x	5.6	101.3*	94.0*
S=c1[nH]nc(-c2ccccn2)n1/N=C/c1ccc(Cl)c(Cl)c1	0.9	1.9	0.2	19.5	x	x
CCc1c(-c2ccccc2)ncn1CCc1ccccc1OC	x	x	-0.4	x	x	x
Cc1ccc(NC(=O)CSc2nnc(-c3ccco3)c(-c3ccco3)n2)cc1	27.1*	50.6*	41.5*	15.8	93.9*	65.0*
CN(C)CCCN(C(=O)c1ccc2c(c1)CCCC2)c1nc2ccc(Cl)cc2s1	28.2*	-7.9	7.2	11.9	10.6	10.0
COc1ccccc1CCC(=O)Nc1ccc2c(c1)c(=O)n(C)n2Cc1cccc(C(F)(F)F)c1	1.9	x	-1.5	-6.4	x	x
O=C(Nc1ccc(F)cc1)C(CCc1ccccc1)N1CCN(C(=O)c2ccco2)CC1 (centres undefined)	-0.2	x	1.4	x	x	x
Oc1ccc(/C=N/N=C/c2ccc(O)c(O)c2)cc1O	-1.8	-17.4	1.1	2.0	x	x
C=CS(=O)(=O)c1ccc(Oc2ccc(S(=O)(=O)C=C)cc2)cc1	86.3*	17.6	1.8	1.6	99.5*	101.9*
Cc1nnc(NC(=O)c2ccc(S(=O)(=O)N(C)Cc3ccccc3)cc2)o1	-8.4	-0.2	x	3.9	x	x
Cc1ccc(-n2c(SCC(=O)Nc3ccc(OCc4ccccc4)cc3)nnc2-c2ccccc2)cc1	x	x	7.0	x	x	x
CCCS(=O)(=O)c1ncc(Cl)c(C(=O)Nc2ccc(S(=O)(=O)Nc3ncccn3)cc2)n1	32.8*	-1.1	4.2	-1.5	71.1*	86.0*
COc1cc(-c2cc(C(=O)Nc3ccc(N4CCOCC4)cc3)c3ccccc3n2)cc(OC)c1OC	24.4*	6.0	8.3	-8.3	7.5	-0.2
COC[C@H]1O[C@]2(c3ccccc3)CO[C@H]1[C@@H](/C=C/c1ccccc1)C2	x	x	0.2	x	x	x
SMILES	ABHD5-PLIN5 inh	HCV core dimer	rCAG RNA binder	NadD block	ABHD5 PLIN5 conf	HNF4 split-luc
Cc1cccc(CS(=O)(=O)c2ncc(Cl)c(C(=O)NCc3ccc4c(c3)OCO4)n2)c1	49.5*	0.5	0.8	-15.7	86.8*	105.4*
CC1(C)Cc2cccc(OCC(=O)N3CCN(c4ccccc4)CC3)c2O1	82.2*	-2.4	-1.5	-7.5	0.9	0.3
O=c1c2cc(N3CCOCC3)ccc2[nH]c(=S)n1Cc1ccc(Cl)cc1	-6.4	2.2	6.8	17.5	x	x
O=S(=O)(N=C1C=CC(=NS(=O)(=O)c2ccccc2)c2ccccc21)c1ccccc1	33.1*	x	32.0	33.4*	63.2*	42.2*
CC(C)[C@H](CN1CCC[C@H]1CN1C(N)=NC[C@@H]1Cc1ccccc1)N1C[C@@H](Cc2ccccc2)N(CCc2ccc(Cl)c(Cl)c2)C1=N	36.0*	x	x	14.9	22.9*	6.3
O=C(O)c1cccc(N2C(=O)C=CC2=O)c1	37.1*	x	3.6	2.9	43.8*	104.2*
CCOC(=O)C(=Cc1ccc(-n2ccnc2)cc1)C(=O)OCC	63.0*	-3.9	-1.8	-0.6	88.3*	95.8*
COc1ccccc1OCCOc1ccc(/C=C2\C(=N)N3N=C(S(C)(=O)=O)SC3=NC2=O)cc1	1.0	22.3	32.3	24.8	x	x
CC(C)(C)S(=O)N1C[C@H]2CC(=O)C=C2[C@@H]1CCO (some centres undefined)	x	x	1.5	x	x	x
[O-][n+]1cc(Cl)cc(Cl)c1	1.9	x	1.3	-1.3	x	x
Cc1c(OCc2nn[nH]n2)ccc2c3c(c(=O)oc12)CCCC3	3.0	6.3	18.1	1.8	x	x
O=C1NC(=Nc2ccccc2Cl)S/C1=C\c1ccc(C(=O)O)cc1	0.6	12.3	0.6	-2.2	x	x
COc1ccc([N+](=O)[O-])c(C=CC(=O)c2ccccn2)c1	52.9*	x	4.3	3.3	97.8*	101.3*
CN1C(=O)c2cc(NC(=O)Cc3cccs3)ccc2OC[C@@H]2O[C@@H](CC(=O)N[C@H]3CCN(Cc4ccccc4)C3)CC[C@@H]21	x	x	4.8	x	x	x
CCOC(=O)[C@@]12CCCC=C1N(CCc1ccc(Cl)cc1)C(=O)[C@H]2CC(=O)N1CCC(c2ccccc2)CC1	x	x	6.1	x	x	x
Cc1cc(NC(=O)COC(=O)CCn2c(C)csc2=O)c([N+](=O)[O-])cc1C	0.1	x	3.7	-10.3	x	x
CC1CN(c2ccc([N+](=O)[O-])c(NCCOc3ccccc3)c2)CCN1 (centres undefined)	28.7*	-5.6	18.4	-12.3	16.0	0.5
CCc1ccc(NC(=O)c2nc(S(=O)(=O)Cc3ccccc3)ncc2Cl)cc1	77.4*	10.5	2.7	-2.7	89.4*	89.3*
COCCN1C(=O)CCC1(C)C(=O)Nc1ccc2ccccc2c1 (centres undefined)	-4.4	x	0.8	-1.8	x	x
O=C(COC(=O)c1cc(S(=O)(=O)N2CCOCC2)ccc1Cl)NCc1ccco1	15.3	1.9	-0.1	1.4	x	x
COc1ccc(C=CC(=O)c2ccc3cc(OC)c(OC)cc3c2)cc1OC	41.4*	x	7.3	-17.6	41.3*	26.3*
C#CCN(C[C@@H]1[C@@H](OC(=O)NCc2ccccc2F)[C@@H](OC(=O)NCc2ccccc2F)Cn2c(=O)ccc(=O)n21)S(=O)(=O)c1ccc(C)cc1	39.7*	x	15.2	7.2	58.3*	27.0*
